Measured values from ChEMBL document CHEMBL3351818, “Synthesis and biological evaluation of novel 3,4-diaryl-1,2,5-selenadiazol analogues of combretastatin A-4” (Eur J Med Chem, 2014).
Activity calls are given as the source filed them. The rule behind the calls is not given here.

What was measured:
[1] = Antiproliferative activity against human SGC7901 cells after 72 hrs by MTT assay; format: functional, cell-based; conditions: SGC-7901, 72 h
Method in brief: (§1)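 Cells were seeded at 1–3 × 10⁴/well, depending on growth rate, and grown 24 h. Triplicate wells were then exposed to agents for 72 h at 37 °C in 5% CO₂. IC50 is the concentration giving 50% absorbance reduction versus vehicle, averaged from ≥3 independent experiments. SGC-7901 and HT-1080 were cultured in RPMI-1640 with 10% FBS.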

[2] = Antiproliferative activity against human HT1080 cells after 72 hrs by MTT assay; format: functional, cell-based; conditions: HT-1080, 72 h; method in brief: as §1
KB = experiment: Antiproliferative activity against human KB cells after 72 hrs by MTT assay; format: functional, cell-based; method in brief: as §1
Tubulin (Homo sapiens) [3] = molecular target: T1, Tubulin (Homo sapiens) (UniProt P68371+Q9H4B7+P0DPH7+P68366+Q13509+Q71U36+P04350+Q3ZCM7+P07437+P68363+Q9BQE3+Q6PEY2+Q13885+Q9BVA1+Q9BUF5); experiment: Inhibition of tubulin (unknown origin) polymerization measured for 90 mins by fluorescence assay; format: protein-complex assay
Tubulin (Homo sapiens) [4] = molecular target: T1, Tubulin (Homo sapiens); experiment: Inhibition of tubulin (unknown origin) polymerization at 1 uM measured for 90 mins by fluorescence assay; format: protein-complex assay
Tubulin (Homo sapiens) [5] = molecular target: T1, Tubulin (Homo sapiens); experiment: Inhibition of tubulin (unknown origin) polymerization at 2 uM measured for 90 mins by fluorescence assay; format: protein-complex assay
Tubulin (Homo sapiens) [6] = molecular target: T1, Tubulin (Homo sapiens); experiment: Inhibition of tubulin (unknown origin) polymerization at 4 uM measured for 90 mins by fluorescence assay; format: protein-complex assay
Tubulin (Homo sapiens) [7] = molecular target: T1, Tubulin (Homo sapiens); experiment: Inhibition of tubulin (unknown origin) polymerization at 8 uM measured for 90 mins by fluorescence assay; format: protein-complex assay
HT-1080 [8] = experiment: Disruption of microtubule network in human HT1080 cells assessed as cell rounding at 2 times IC50 after 12 hrs by immunofluorescence staining method; format: cell-based
Method in brief: (§2)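 HT-1080 cells seeded at 1 × 10⁴/well, grown 24 h, then given vehicle or agent for 12 h. Fixed in 4% formaldehyde/PBS 30 min at −20 °C, permeabilised with 0.1% Triton X-100 5 min, and blocked with 5% BSA. Anti-α-tubulin (1:100) applied overnight at 4 °C, then FITC anti-mouse secondary (1:1000) 3 h at 37 °C, with DAPI counterstain.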

[9] = Cell cycle arrest in human HT1080 cells assessed as accumulation at sub-G1 phase at 50 nM after 24 hrs using propidium iodide staining by FACScan flow cytometry; format: functional, cell-based; conditions: HT-1080
Method in brief: (§3)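 HT-1080 cells (8 × 10⁴) exposed 24 h to test agent or 0.05% DMSO vehicle. Harvested by centrifugation, PBS-washed, fixed in ice-cold 70% ethanol, then RNase-treated 30 min at 37 °C. Propidium iodide 50 µg/mL applied 30 min at 4 °C in the dark before FACScan flow cytometry. Repeated at least three times.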

[10] = Cell cycle arrest in human HT1080 cells assessed as accumulation at G0/G1 phase at 50 nM after 24 hrs using propidium iodide staining by FACScan flow cytometry (Rvb =52.17 %); format: functional, cell-based; conditions: HT-1080; method in brief: as §3
[11] = Cell cycle arrest in human HT1080 cells assessed as accumulation at S phase at 50 nM after 24 hrs using propidium iodide staining by FACScan flow cytometry (reference value: 18.56 %); format: functional, cell-based; conditions: HT-1080; method in brief: as §3
[12] = Cell cycle arrest in human HT1080 cells assessed as accumulation at G2/M phase at 50 nM after 24 hrs using propidium iodide staining by FACScan flow cytometry (reference value: 29.27 %); format: functional, cell-based; conditions: HT-1080; method in brief: as §3
[13] = Cell cycle arrest in human HT1080 cells assessed as accumulation at G2/M phase after 24 hrs using propidium iodide staining by FACScan flow cytometry; format: functional, cell-based; conditions: HT-1080; method in brief: as §3
[14] = Cell cycle arrest in human HT1080 cells assessed as accumulation at sub-G1 phase at 75 nM after 24 hrs using propidium iodide staining by FACScan flow cytometry; format: functional, cell-based; conditions: HT-1080; method in brief: as §3
[15] = Cell cycle arrest in human HT1080 cells assessed as accumulation at G0/G1 phase at 75 nM after 24 hrs using propidium iodide staining by FACScan flow cytometry (Rvb =52.17 %); format: functional, cell-based; conditions: HT-1080; method in brief: as §3
[16] = Cell cycle arrest in human HT1080 cells assessed as accumulation at S phase at 75 nM after 24 hrs using propidium iodide staining by FACScan flow cytometry (reference value: 18.56 %); format: functional, cell-based; conditions: HT-1080; method in brief: as §3
[17] = Cell cycle arrest in human HT1080 cells assessed as accumulation at G2/M phase at 75 nM after 24 hrs using propidium iodide staining by FACScan flow cytometry (reference value: 29.27 %); format: functional, cell-based; conditions: HT-1080; method in brief: as §3
[18] = Cell cycle arrest in human HT1080 cells assessed as accumulation at sub-G1 phase at 100 nM after 24 hrs using propidium iodide staining by FACScan flow cytometry; format: functional, cell-based; conditions: HT-1080; method in brief: as §3
[19] = Cell cycle arrest in human HT1080 cells assessed as accumulation at G0/G1 phase at 100 nM after 24 hrs using propidium iodide staining by FACScan flow cytometry (Rvb =52.17 %); format: functional, cell-based; conditions: HT-1080; method in brief: as §3
[20] = Cell cycle arrest in human HT1080 cells assessed as accumulation at S phase at 100 nM after 24 hrs using propidium iodide staining by FACScan flow cytometry (reference value: 18.56 %); format: functional, cell-based; conditions: HT-1080; method in brief: as §3
[21] = Cell cycle arrest in human HT1080 cells assessed as accumulation at G2/M phase at 100 nM after 24 hrs using propidium iodide staining by FACScan flow cytometry (reference value: 29.27 %); format: functional, cell-based; conditions: HT-1080; method in brief: as §3
[22] = Cell cycle arrest in human HT1080 cells assessed as accumulation at sub-G1 phase at 150 nM after 24 hrs using propidium iodide staining by FACScan flow cytometry; format: functional, cell-based; conditions: HT-1080; method in brief: as §3
[23] = Cell cycle arrest in human HT1080 cells assessed as accumulation at G0/G1 phase at 150 nM after 24 hrs using propidium iodide staining by FACScan flow cytometry (Rvb =52.17 %); format: functional, cell-based; conditions: HT-1080; method in brief: as §3
[24] = Cell cycle arrest in human HT1080 cells assessed as accumulation at S phase at 150 nM after 24 hrs using propidium iodide staining by FACScan flow cytometry (reference value: 18.56 %); format: functional, cell-based; conditions: HT-1080; method in brief: as §3
[25] = Cell cycle arrest in human HT1080 cells assessed as accumulation at G2/M phase at 150 nM after 24 hrs using propidium iodide staining by FACScan flow cytometry (reference value: 29.27 %); format: functional, cell-based; conditions: HT-1080; method in brief: as §3
[26] = Cell cycle arrest in human HT1080 cells assessed as accumulation at sub-G1 phase at 25 nM after 24 hrs using propidium iodide staining by FACScan flow cytometry; format: functional, cell-based; conditions: HT-1080; method in brief: as §3
[27] = Cell cycle arrest in human HT1080 cells assessed as accumulation at G0/G1 phase at 25 nM after 24 hrs using propidium iodide staining by FACScan flow cytometry (Rvb =52.17 %); format: functional, cell-based; conditions: HT-1080; method in brief: as §3
[28] = Cell cycle arrest in human HT1080 cells assessed as accumulation at S phase at 25 nM after 24 hrs using propidium iodide staining by FACScan flow cytometry (reference value: 18.56 %); format: functional, cell-based; conditions: HT-1080; method in brief: as §3
[29] = Cell cycle arrest in human HT1080 cells assessed as accumulation at G2/M phase at 25 nM after 24 hrs using propidium iodide staining by FACScan flow cytometry (reference value: 29.27 %); format: functional, cell-based; conditions: HT-1080; method in brief: as §3
HT-1080 [30] = experiment: Disruption of microtubule network in human HT1080 cells assessed as cell detachment at 2 times IC50 after 12 hrs by immunofluorescence staining method; format: cell-based; method in brief: as §2
HT-1080 [31] = experiment: Disruption of microtubule network in human HT1080 cells assessed as loss of the radial distribution of structured microtubules at 2 times IC50 after 12 hrs by immunofluorescence staining method; format: cell-based; method in brief: as §2

CCOc1ccc(-c2n[se]nc2-c2cc(OC)c(OC)c(OC)c2)cc1
IC50 [1]: 0.23 µM | IC50 [2]: 0.16 µM | IC50 (KB): 0.42 µM

CNc1cc(-c2n[se]nc2-c2cc(OC)c(OC)c(OC)c2)ccc1OC
IC50 [1]: > 30 µM | IC50 [2]: 0.98 µM | IC50 (KB): 1.52 µM

COc1ccc(-c2n[se]nc2-c2cc(OC)c(OC)c(OC)c2)cc1O
IC50 [1]: 0.019 µM | IC50 [2]: 0.021 µM | IC50 (KB): 0.0039 µM | inhibition (Tubulin (Homo sapiens) [3]): Dose-dependent effect | inhibition (Tubulin (Homo sapiens) [4]): 20.4% | inhibition (Tubulin (Homo sapiens) [5]): 48.8% | inhibition (Tubulin (Homo sapiens) [6]): 65% | inhibition (Tubulin (Homo sapiens) [7]): 97.6% | Activity (HT-1080 [8]): Active | Activity [9]: 2.47% | Activity [10]: 49.1% | Activity [11]: 16% | Activity [12]: 32.4% | Activity [13]: Dose-dependent effect | Activity [14]: 4.39% | Activity [15]: 37.2% | Activity [16]: 13.3% | Activity [17]: 45.2% | Activity [18]: 18.1% | Activity [19]: 5.46% | Activity [20]: 4.07% | Activity [21]: 72.4% | Activity [22]: 10.9% | Activity [23]: 2.61% | Activity [24]: 5.82% | Activity [25]: 80.7% | Activity [26]: 15.7% | Activity [27]: 3.93% | Activity [28]: 3.1% | Activity [29]: 71.9% | Activity (HT-1080 [30]): Active | Activity (HT-1080 [31]): Active

COc1ccc(-c2n[se]nc2-c2ccc3c(c2)OCO3)cc1N
IC50 [1]: > 30 µM | IC50 [2]: 13.5 µM | IC50 (KB): 1.87 µM

COc1cc(-c2n[se]nc2-c2ccc(O)cc2)cc(OC)c1OC
IC50 [1]: > 30 µM | IC50 [2]: 15 µM | IC50 (KB): 15.8 µM

COc1cc(-c2n[se]nc2-c2ccc(Br)cc2)cc(OC)c1OC
IC50 [1]: 10.9 µM | IC50 [2]: 7.4 µM | IC50 (KB): 7.86 µM

c1ccc2cc(-c3n[se]nc3-c3ccc4c(c3)OCO4)ccc2c1
IC50 [1]: 17.3 µM | IC50 [2]: 23.3 µM | IC50 (KB): 10.4 µM

CCOc1ccc(-c2n[se]nc2-c2cc(OC)c(OC)c(OC)c2)cc1N
IC50 [1]: 0.14 µM | IC50 [2]: 10.1 µM | IC50 (KB): 0.099 µM

COc1ccc(-c2n[se]nc2-c2cc(OC)c(OC)c(OC)c2)cc1N
IC50 [1]: 0.021 µM | IC50 [2]: 0.026 µM | IC50 (KB): 0.011 µM

COc1cc(-c2n[se]nc2-c2cccc(O)c2)cc(OC)c1OC
IC50 [1]: > 30 µM | IC50 [2]: 5.98 µM | IC50 (KB): > 30 µM

COc1ccc(/C=C\c2cc(OC)c(OC)c(OC)c2)cc1O [COMBRETASTATIN A4]
IC50 [1]: 0.028 µM | IC50 [2]: 0.0076 µM | IC50 (KB): 0.013 µM

COc1ccc(-c2n[se]nc2-c2cc(OC)c(OC)c(OC)c2)cc1OCc1ccccc1
IC50 [1]: > 30 µM | IC50 [2]: > 30 µM | IC50 (KB): > 30 µM

COc1cc(-c2n[se]nc2-c2ccc(O)c(Br)c2)cc(OC)c1OC
IC50 [1]: > 30 µM | IC50 [2]: 16.4 µM | IC50 (KB): 4.8 µM

CCOc1ccc(-c2n[se]nc2-c2cc(OC)c(OC)c(OC)c2)cc1Br
IC50 [1]: 12.8 µM | IC50 [2]: 3.46 µM | IC50 (KB): 0.93 µM

COc1ccc(-c2n[se]nc2-c2ccc3c(c2)OCO3)cc1[N+](=O)[O-]
IC50 [1]: > 30 µM | IC50 [2]: > 30 µM | IC50 (KB): > 30 µM

COc1ccc(-c2n[se]nc2-c2cc(OC)c(OC)c(OC)c2)cc1Br
IC50 [1]: > 30 µM | IC50 [2]: 2.59 µM | IC50 (KB): 3.06 µM

COc1ccc(-c2n[se]nc2-c2cc(OC)c(OC)c(OC)c2)cc1[N+](=O)[O-]
IC50 [1]: > 30 µM | IC50 [2]: 24.8 µM | IC50 (KB): 10.1 µM

COc1ccc(-c2n[se]nc2-c2cc(OC)c(OC)c(OC)c2)cc1
IC50 [1]: 0.063 µM | IC50 [2]: 0.084 µM | IC50 (KB): 0.031 µM

COc1cc(-c2n[se]nc2-c2cccc(OCc3ccccc3)c2)cc(OC)c1OC
IC50 [1]: > 30 µM | IC50 [2]: > 30 µM | IC50 (KB): 10.7 µM

COc1ccc(-c2n[se]nc2-c2ccc3c(c2)OCO3)cc1
IC50 [1]: 8.28 µM | IC50 [2]: > 30 µM | IC50 (KB): 5.21 µM

COc1cc(-c2n[se]nc2-c2ccc3ccccc3c2)cc(OC)c1OC
IC50 [1]: 2.35 µM | IC50 [2]: 1.11 µM | IC50 (KB): 0.77 µM

COc1ccc(-c2n[se]nc2-c2ccc3c(c2)OCO3)cc1O
IC50 [1]: 3.68 µM | IC50 [2]: 0.73 µM | IC50 (KB): 2.38 µM
